Results published in ChEMBL document CHEMBL1151977, “Antiviral constituents against respiratory viruses from Mikania micrantha” (J Nat Prod, 2009).
pIC50: −log10 of the molar value.

Tests used:
[1] = tested on: Respiratory syncytial virus; assay: Antiviral activity against Respiratory syncytial virus infected in human Hep2 cells assessed as inhibition of virus-induced cytopathogenic effect by plaque reduction assay; type: functional, organism-based; details: HEp-2
Human respirovirus 3 = assay: Antiviral activity against Parainfluenza virus type 3 infected in human Hep2 cells assessed as inhibition of virus-induced cytopathogenic effect by plaque reduction assay; type: functional, organism-based; details: Human respirovirus 3, HEp-2
[2] = Cytotoxicity against human Hep2 cells; type: cell-based, HEp-2; details: read-out: TC50 (the source's name)
[3] = Therapeutic index, ratio of TC50 for human Hep2 cells to IC50 for Parainfluenza virus type 3 infected in human Hep2 cells; type: cell-based, HEp-2; details: read-out: TI
In short: (§1)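 Antiviral IC50 came from a virus-induced cytopathic effect reduction assay in infected cells. Therapeutic index was calculated as TC50 divided by IC50.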

[4] = Cytotoxicity against MDCK cells; type: cell-based, Canis lupus familiaris; details: dog, read-out: TC50 (the source's name)
Influenza A virus = assay: Antiviral activity against Influenza A virus infected in MDCK cells assessed as inhibition of virus-induced cytopathogenic effect by plaque reduction assay; type: functional, organism-based
[5] = Therapeutic index, ratio of TC50 for human Hep2 cells to IC50 for Respiratory syncytial virus infected in human Hep2 cells; type: cell-based, HEp-2; details: read-out: TI; in short: as §1
[6] = Therapeutic index, ratio of TC50 for MDCK cells to IC50 for Influenza A virus infected in MDCK cells; type: cell-based; details: dog, read-out: TI; in short: as §1

CC(C)[C@@H](C)/C=C/[C@@H](C)[C@H]1CC[C@H]2C3=CC[C@H]4C[C@@H](O)CC[C@]4(C)[C@H]3CC[C@]12C
pIC50 [1]: 4.30 | pIC50 (Human respirovirus 3): 4.30 | CC50 [2]: 303 µM | selectivity ratio [3]: 6 | CC50 [4]: 405 µM | pIC50 (Influenza A virus): 3.69 | selectivity ratio [5]: 6 | selectivity ratio [6]: 2

CC(=O)O[C@H]1C[C@@H]2O[C@@]2(C)C[C@@H]2OC(=O)[C@H](C)[C@H]2[C@H]2C=C1C(=O)O2
pIC50 [1]: 4.21 | pIC50 (Human respirovirus 3): 3.73 | CC50 [2]: 186 µM | selectivity ratio [3]: 1 | CC50 [4]: 186 µM | pIC50 (Influenza A virus): 3.73 | selectivity ratio [5]: 3 | selectivity ratio [6]: 1

COc1ccc(-c2oc3cc(OC)c(OC)c(O)c3c(=O)c2OS(=O)(=O)O)cc1
pIC50 [1]: 4.10 | pIC50 (Human respirovirus 3): 4.71 | CC50 [2]: 472 µM | selectivity ratio [3]: 24 | CC50 [4]: 237 µM | pIC50 (Influenza A virus): 4.10 | selectivity ratio [5]: 6 | selectivity ratio [6]: 3

C[C@H]1C(=O)O[C@H]2C[C@]3(C)O[C@H]3CCC3=C[C@@H](OC3=O)[C@@H]21
pIC50 [1]: 4.43 | pIC50 (Human respirovirus 3): 4.43 | CC50 [2]: 600 µM | selectivity ratio [3]: 16 | CC50 [4]: 600 µM | pIC50 (Influenza A virus): < 3.44 | selectivity ratio [5]: 16 | selectivity ratio [6]: < 1.7

C[C@H]1C(=O)O[C@H]2C[C@]3(C)O[C@H]3[C@@H]3O[C@@H]3C3=C[C@@H](OC3=O)[C@@H]21 [DIHYDROMIKANOLIDE]
pIC50 [1]: 3.85 | pIC50 (Human respirovirus 3): 3.85 | CC50 [2]: 214 µM | selectivity ratio [3]: 1.5 | CC50 [4]: 214 µM | pIC50 (Influenza A virus): 3.85 | selectivity ratio [5]: 1.5 | selectivity ratio [6]: 1.5

COc1ccc(-c2oc3cc(OC)c(OC)c(O)c3c(=O)c2O)cc1 [MIKANIN]
pIC50 [1]: 4.26 | pIC50 (Human respirovirus 3): 4.38 | CC50 [2]: 83.1 µM | selectivity ratio [3]: 2 | CC50 [4]: 500 µM | pIC50 (Influenza A virus): 3.78 | selectivity ratio [5]: 1.5 | selectivity ratio [6]: 3

NC(=O)c1ncn([C@@H]2O[C@H](CO)[C@@H](O)[C@H]2O)n1 [RIBAVIRIN]
pIC50 [1]: 4.97 | pIC50 (Human respirovirus 3): 4.97 | CC50 [4]: > 256 µM | pIC50 (Influenza A virus): 4.37
